In ChEMBL document CHEMBL5352462, “Resveratrol derivatives: Synthesis and their biological activities” (Eur J Med Chem, 2023):
Values belong to the compound of their own block, whether it stands above or below them.

Tests used:
[1] = Lipophilicity, logP of compound; type: physicochemical; settings: octanol/water
How it was run: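 Log P calculated in silico, not measured experimentally.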

HT-29 = assay: Cytotoxicity against human HT-29 cells incubated for 24 hrs by MTT assay; type: functional, cell-based; settings: HT-29, 24 h
How it was run: (§1)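 Cells plated at 1.5 × 10⁵ per well, allowed to adhere overnight, medium refreshed, then treated at 10, 50 and 100 μM for 24 h; DMSO vehicle controls (<0.1%). Medium replaced after 72 h. MTT at 5 mg/mL in PBS added, 3 h at 37 °C in 5% CO₂; formazan dissolved in DMSO, absorbance read at 550 nm. IC50 from dose-response curves, mean ± SE of three independent experiments.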

MIA PaCa-2 = assay: Cytotoxicity against human MIA PaCa-2 cells incubated for 24 hrs by MTT assay; type: functional, cell-based; settings: MIA PaCa-2, 24 h; how it was run: as §1
COLO 320 [2] = assay: Cytotoxicity against human COLO 320 cell expressing KRAS assessed as growth inhibition by measuring synthetic lethality at 0.2 uM relative to control; type: functional
[3] = target: Calcitonin gene-related peptide type 1 receptor (Homo sapiens, UniProt O60894+Q16602); assay: Inhibition of human CGRP1
Sequence of Calcitonin gene-related peptide type 1 receptor (Q16602 whole entry, one chain of several): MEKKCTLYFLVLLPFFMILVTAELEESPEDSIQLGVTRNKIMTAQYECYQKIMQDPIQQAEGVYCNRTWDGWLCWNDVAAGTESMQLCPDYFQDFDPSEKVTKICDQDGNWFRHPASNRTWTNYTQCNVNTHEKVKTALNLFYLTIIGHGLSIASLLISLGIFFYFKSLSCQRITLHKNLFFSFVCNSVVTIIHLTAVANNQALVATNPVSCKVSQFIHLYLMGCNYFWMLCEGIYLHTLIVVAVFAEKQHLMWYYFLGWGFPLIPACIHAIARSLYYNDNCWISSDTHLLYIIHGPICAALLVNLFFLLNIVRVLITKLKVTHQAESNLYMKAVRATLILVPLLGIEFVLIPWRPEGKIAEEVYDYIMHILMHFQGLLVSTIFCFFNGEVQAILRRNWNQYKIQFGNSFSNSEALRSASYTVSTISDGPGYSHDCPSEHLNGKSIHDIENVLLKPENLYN

SNU-C1 [4] = assay: Cytotoxicity against human SNU-C1 cell expressing KRAS assessed as growth inhibition by measuring synthetic lethality at 20 uM relative to control; type: functional
RKO = assay: Cytotoxicity against human RKO cell expressing KRAS assessed as growth inhibition by measuring synthetic lethality at 0.2 uM relative to control; type: functional
COLO 320 [5] = assay: Cytotoxicity against human COLO 320 cell expressing KRAS assessed as growth inhibition by measuring synthetic lethality at 2 uM relative to control; type: functional
HCT cell line [6] = assay: Cytotoxicity against HCT cell expressing KRAS assessed as growth inhibition by measuring synthetic lethality at 0.2 uM relative to control; type: functional; settings: Homo sapiens
SNU-C1 [7] = assay: Cytotoxicity against human SNU-C1 cell expressing KRAS assessed as growth inhibition by measuring synthetic lethality at 2 uM relative to control; type: functional
[8] = target: Calcitonin gene-related peptide type 1 receptor (Homo sapiens) (UniProt Q16602); assay: Inhibition of human CGRP1 at 30 uM relative to control
Sequence of Calcitonin gene-related peptide type 1 receptor (Homo sapiens) (Q16602 whole entry): as the sequence (Q16602 whole entry, one chain of several) above

HCT-116 [9] = assay: Cytotoxicity against HCT-116 cell expressing KRAS assessed as growth inhibition by measuring synthetic lethality at 20 uM relative to control; type: functional; settings: Homo sapiens
SNU-C1 [10] = assay: Cytotoxicity against human SNU-C1 cell expressing KRAS assessed as growth inhibition by measuring synthetic lethality at 0.2 uM relative to control; type: functional
HCT-116 [11] = assay: Cytotoxicity against HCT-116 cell expressing KRAS assessed as growth inhibition by measuring synthetic lethality at 2 uM relative to control; type: functional; settings: Homo sapiens
COLO 320 [12] = assay: Cytotoxicity against human COLO 320 cell expressing KRAS assessed as growth inhibition by measuring synthetic lethality at 20 uM relative to control; type: functional
HCT cell line [13] = assay: Cytotoxicity against HCT cell expressing KRAS assessed as growth inhibition by measuring synthetic lethality at 20 uM relative to control; type: functional; settings: Homo sapiens
HCT cell line [14] = assay: Cytotoxicity against HCT cell expressing KRAS assessed as growth inhibition by measuring synthetic lethality at 2 uM relative to control; type: functional; settings: Homo sapiens
[15] = target: Microtubule-associated protein tau (Homo sapiens) (UniProt P10636); assay: Inhibition of Tau in human Huh-7 cells at 40 uM relative to control; type: cell-based
Sequence of Microtubule-associated protein tau (Homo sapiens) (P10636 whole entry): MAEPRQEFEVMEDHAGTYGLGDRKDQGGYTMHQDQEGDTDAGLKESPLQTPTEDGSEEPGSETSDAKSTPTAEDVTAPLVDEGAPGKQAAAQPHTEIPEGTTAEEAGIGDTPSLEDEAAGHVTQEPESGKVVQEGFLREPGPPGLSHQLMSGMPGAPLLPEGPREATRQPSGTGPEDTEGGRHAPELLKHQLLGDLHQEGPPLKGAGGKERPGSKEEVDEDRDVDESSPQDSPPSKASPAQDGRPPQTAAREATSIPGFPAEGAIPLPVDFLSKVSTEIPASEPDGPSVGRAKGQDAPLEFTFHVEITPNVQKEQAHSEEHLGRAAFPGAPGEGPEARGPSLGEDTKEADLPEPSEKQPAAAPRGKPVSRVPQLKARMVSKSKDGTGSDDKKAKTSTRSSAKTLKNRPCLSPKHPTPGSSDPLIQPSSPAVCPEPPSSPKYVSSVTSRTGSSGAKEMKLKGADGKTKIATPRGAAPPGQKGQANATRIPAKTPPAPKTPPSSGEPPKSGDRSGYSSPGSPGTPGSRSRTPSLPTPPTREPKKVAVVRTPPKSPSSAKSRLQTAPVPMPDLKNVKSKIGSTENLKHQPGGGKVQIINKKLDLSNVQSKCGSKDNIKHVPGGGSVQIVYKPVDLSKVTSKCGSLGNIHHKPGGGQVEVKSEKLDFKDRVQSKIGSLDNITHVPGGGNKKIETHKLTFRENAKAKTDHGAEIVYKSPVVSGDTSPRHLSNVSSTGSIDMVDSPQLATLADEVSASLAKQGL

logP [1]: > 11.2
SMILES: CCCCCCCCCCCC(=O)Oc1ccc(C=Cc2cc(OC(=O)CCCCCCCCCCC)cc(OC(=O)CCCCCCCCCCC)c2)cc1
IC50 (MIA PaCa-2): 198 µM
IC50 (HT-29): 134 µM

logP [1]: 2.29
SMILES: OCCOc1ccc(/C=C/c2cc(OCCO)cc(OCCO)c2)cc1
IC50 (MIA PaCa-2): 79 µM
IC50 (HT-29): 23 µM

logP [1]: 8.76
SMILES: CC(C)(C)C(=O)Oc1ccc(/C=C/c2cc(OC(=O)C(C)(C)C)cc(OC(=O)C(C)(C)C)c2)cc1
IC50 (MIA PaCa-2): 39 µM
IC50 (HT-29): 56 µM

logP [1]: 2.93
SMILES: COc1ccc(-c2cc3cc(OC)cc(OC)c3[nH]2)cc1
IC50 (HT-29): 211 µM

logP [1]: 3.59
SMILES: COc1ccc(/C=C/c2cc(OC)c(OC)c(OC)c2)c(OC)c1
IC50 (MIA PaCa-2): 28 µM
IC50 (HT-29): 12 µM

Further lines, the compound ahead of its results:

SMILES: Oc1cc(O)cc(-c2cc3ccc(O)cc3o2)c1 [MORACIN M]
logP [1]: 2.21
IC50 (HT-29): 73 µM

SMILES: COc1cc(OC)cc(-c2cc3ccc(O)cc3o2)c1
logP [1]: 2.74
IC50 (HT-29): 19 µM

SMILES: Oc1ccc2cc(-c3cc(O)c(O)c(O)c3)oc2c1
inhibition at 0.2 µM (COLO 320 [2]): 0%
IC50 [3]: 2.77 µM
inhibition at 20 µM (SNU-C1 [4]): 11.2%
inhibition at 0.2 µM (RKO): 2.7%
logP [1]: 1.82
inhibition at 2 µM (COLO 320 [5]): 0%
inhibition at 0.2 µM (HCT cell line [6]): 15.6%
inhibition at 2 µM (SNU-C1 [7]): 3.1%
inhibition [8]: 59.9%
inhibition at 20 µM (HCT-116 [9]): 85.9%
inhibition at 0.2 µM (SNU-C1 [10]): 5.8%
IC50 (HT-29): 56 µM
inhibition at 2 µM (HCT-116 [11]): 33%
inhibition at 20 µM (COLO 320 [12]): 0%
inhibition at 20 µM (HCT cell line [13]): 0%
inhibition at 2 µM (HCT cell line [14]): 0.5%

SMILES: COc1ccc(-c2cc3cc(C)cc(C)c3[nH]2)cc1
logP [1]: 4.15
IC50 (HT-29): 331 µM

SMILES: Oc1ccc(/C=C/c2cc(O)c(O)c(O)c2)c(O)c1
IC50 (MIA PaCa-2): 96 µM
logP [1]: 2.28
IC50 (HT-29): 78 µM

SMILES: COc1ccc(/C=C/c2cc(OC)cc(OC)c2)cc1 [TRISMETHOXYRESVERATROL]
IC50 (MIA PaCa-2): 35 µM
logP [1]: 3.85

SMILES: Oc1ccc(/C=C/c2cc(O)cc(O)c2)cc1 [RESVERATROL]
IC50 (MIA PaCa-2): 132 µM
inhibition [15]: 21.3%
inhibition [8]: 2.3%
IC50 (HT-29): 78 µM

SMILES: COc1ccc(OC)c(-c2cc3ccc(O)cc3[nH]2)c1
inhibition at 0.2 µM (COLO 320 [2]): 0%
inhibition at 20 µM (SNU-C1 [4]): 30.3%
inhibition at 0.2 µM (RKO): 9.4%
logP [1]: 2.66
inhibition at 2 µM (COLO 320 [5]): 0%
inhibition at 0.2 µM (HCT cell line [6]): 0%
inhibition at 2 µM (SNU-C1 [7]): 0%
inhibition at 20 µM (HCT-116 [9]): 0%
inhibition at 0.2 µM (SNU-C1 [10]): 0%
IC50 (HT-29): 10 µM
inhibition at 2 µM (HCT-116 [11]): 0%
inhibition at 20 µM (COLO 320 [12]): 55.3%
inhibition at 20 µM (HCT cell line [13]): 6.3%
inhibition at 2 µM (HCT cell line [14]): 0%

SMILES: COc1ccc(OC)c(-c2cc3ccc(OCc4ccccc4)cc3[nH]2)c1
inhibition at 0.2 µM (COLO 320 [2]): 0%
inhibition at 20 µM (SNU-C1 [4]): 44.5%
inhibition at 0.2 µM (RKO): 77.3%
logP [1]: 5.15
inhibition at 2 µM (COLO 320 [5]): 0%
inhibition at 0.2 µM (HCT cell line [6]): 0%
inhibition at 2 µM (SNU-C1 [7]): 13.9%
inhibition at 20 µM (HCT-116 [9]): 89.7%
inhibition at 0.2 µM (SNU-C1 [10]): 7.4%
IC50 (HT-29): 239 µM
inhibition at 2 µM (HCT-116 [11]): 45.6%
inhibition at 20 µM (COLO 320 [12]): 0%
inhibition at 20 µM (HCT cell line [13]): 48.9%
inhibition at 2 µM (HCT cell line [14]): 6.9%

SMILES: COc1cc(-c2cc3ccc(O)cc3o2)cc(OC)c1OC
inhibition at 0.2 µM (COLO 320 [2]): 0%
IC50 [3]: 2.41 µM
inhibition at 20 µM (SNU-C1 [4]): 14.9%
inhibition at 0.2 µM (RKO): 0%
inhibition [15]: 58%
logP [1]: 2.61
inhibition at 2 µM (COLO 320 [5]): 4.4%
inhibition at 0.2 µM (HCT cell line [6]): 0%
inhibition at 2 µM (SNU-C1 [7]): 8.7%
inhibition [8]: 54.2%
inhibition at 20 µM (HCT-116 [9]): 87.4%
inhibition at 0.2 µM (SNU-C1 [10]): 8.7%
IC50 (HT-29): 14 µM
inhibition at 2 µM (HCT-116 [11]): 6.3%
inhibition at 20 µM (COLO 320 [12]): 0%
inhibition at 20 µM (HCT cell line [13]): 0%
inhibition at 2 µM (HCT cell line [14]): 0.5%
